Among the data in ChEMBL document CHEMBL4680104, “Structure-Based Optimization of Small-Molecule Inhibitors for the β-Catenin/B-Cell Lymphoma 9 Protein-Protein Interaction” (J Med Chem, 2018) are inhibition, IC50 and Ki values, retold here.

Experiment [1] concerns the target beta-catenin-B-cell lymphoma 9 protein complex (Homo sapiens) (UniProt P35222+O00512). Briefly: Inhibition of protein interaction between beta-catenin (unknown origin)/BCL9 in HEK293 cells transfected with beta-catenin assessed as reduction in Wnt/beta-catenin transactivation incubated for 24 hrs by Wnt-responsive FOP-Flash luciferase reporter assay. In kind it is cell-based. The method in brief: (§1)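 HEK293 cells were cotransfected using FuGENE6 with 45 ng TOPFlash or FOPFlash reporter, 135 ng pcDNA3.1-β-catenin and 20 ng pCMV-RL normalization reporter. After 24 h in DMEM with 10% FBS at 37 °C, inhibitors or DMSO were added for 24 h. Reporter activity was read with a dual luciferase system, normalized, and compared with DMSO-treated cells. Triplicate.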

For a further experiment, the system named is SW480. Briefly: Cytotoxicity in human SW480 cells assessed as reduction in cell viability incubated for 72 hrs by MTS assay. It is filed as functional, cell-based. The following applies: SW480, 72 h. The method in brief: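 Cells seeded at 5 × 10^3 cells/well, kept overnight at 37 °C, then exposed to inhibitors at various concentrations for 72 h. Viability read with a freshly mixed PMS (0.92 mg/mL) : MTS (2 mg/mL) reagent at 1:19, incubated 3 h at 37 °C, A490 measured. […] Triplicate; mean ± SD.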

The target of experiment [2] is T1, beta-catenin-B-cell lymphoma 9 protein complex (Homo sapiens, UniProt P35222).
T1 sequence (P35222 whole entry): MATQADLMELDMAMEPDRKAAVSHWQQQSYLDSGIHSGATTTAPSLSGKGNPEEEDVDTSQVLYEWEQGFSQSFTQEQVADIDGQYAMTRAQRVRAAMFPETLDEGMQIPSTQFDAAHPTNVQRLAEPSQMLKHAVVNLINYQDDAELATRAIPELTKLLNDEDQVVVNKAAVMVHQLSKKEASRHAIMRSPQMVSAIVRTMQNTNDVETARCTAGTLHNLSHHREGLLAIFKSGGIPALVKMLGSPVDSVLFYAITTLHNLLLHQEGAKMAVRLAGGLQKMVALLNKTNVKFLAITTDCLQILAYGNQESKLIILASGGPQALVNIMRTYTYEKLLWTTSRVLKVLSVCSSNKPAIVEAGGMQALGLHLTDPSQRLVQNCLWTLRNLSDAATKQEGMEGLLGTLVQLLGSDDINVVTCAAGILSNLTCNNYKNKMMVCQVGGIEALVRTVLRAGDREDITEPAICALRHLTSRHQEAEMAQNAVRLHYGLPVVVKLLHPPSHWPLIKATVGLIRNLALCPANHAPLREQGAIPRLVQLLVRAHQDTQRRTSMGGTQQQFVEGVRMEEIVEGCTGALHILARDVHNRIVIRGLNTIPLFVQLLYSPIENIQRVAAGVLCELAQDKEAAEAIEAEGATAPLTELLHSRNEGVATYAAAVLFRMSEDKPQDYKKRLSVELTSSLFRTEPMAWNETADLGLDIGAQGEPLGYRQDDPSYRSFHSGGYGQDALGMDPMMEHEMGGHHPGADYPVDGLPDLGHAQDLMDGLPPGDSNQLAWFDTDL
T1 sequence (O00512 whole entry): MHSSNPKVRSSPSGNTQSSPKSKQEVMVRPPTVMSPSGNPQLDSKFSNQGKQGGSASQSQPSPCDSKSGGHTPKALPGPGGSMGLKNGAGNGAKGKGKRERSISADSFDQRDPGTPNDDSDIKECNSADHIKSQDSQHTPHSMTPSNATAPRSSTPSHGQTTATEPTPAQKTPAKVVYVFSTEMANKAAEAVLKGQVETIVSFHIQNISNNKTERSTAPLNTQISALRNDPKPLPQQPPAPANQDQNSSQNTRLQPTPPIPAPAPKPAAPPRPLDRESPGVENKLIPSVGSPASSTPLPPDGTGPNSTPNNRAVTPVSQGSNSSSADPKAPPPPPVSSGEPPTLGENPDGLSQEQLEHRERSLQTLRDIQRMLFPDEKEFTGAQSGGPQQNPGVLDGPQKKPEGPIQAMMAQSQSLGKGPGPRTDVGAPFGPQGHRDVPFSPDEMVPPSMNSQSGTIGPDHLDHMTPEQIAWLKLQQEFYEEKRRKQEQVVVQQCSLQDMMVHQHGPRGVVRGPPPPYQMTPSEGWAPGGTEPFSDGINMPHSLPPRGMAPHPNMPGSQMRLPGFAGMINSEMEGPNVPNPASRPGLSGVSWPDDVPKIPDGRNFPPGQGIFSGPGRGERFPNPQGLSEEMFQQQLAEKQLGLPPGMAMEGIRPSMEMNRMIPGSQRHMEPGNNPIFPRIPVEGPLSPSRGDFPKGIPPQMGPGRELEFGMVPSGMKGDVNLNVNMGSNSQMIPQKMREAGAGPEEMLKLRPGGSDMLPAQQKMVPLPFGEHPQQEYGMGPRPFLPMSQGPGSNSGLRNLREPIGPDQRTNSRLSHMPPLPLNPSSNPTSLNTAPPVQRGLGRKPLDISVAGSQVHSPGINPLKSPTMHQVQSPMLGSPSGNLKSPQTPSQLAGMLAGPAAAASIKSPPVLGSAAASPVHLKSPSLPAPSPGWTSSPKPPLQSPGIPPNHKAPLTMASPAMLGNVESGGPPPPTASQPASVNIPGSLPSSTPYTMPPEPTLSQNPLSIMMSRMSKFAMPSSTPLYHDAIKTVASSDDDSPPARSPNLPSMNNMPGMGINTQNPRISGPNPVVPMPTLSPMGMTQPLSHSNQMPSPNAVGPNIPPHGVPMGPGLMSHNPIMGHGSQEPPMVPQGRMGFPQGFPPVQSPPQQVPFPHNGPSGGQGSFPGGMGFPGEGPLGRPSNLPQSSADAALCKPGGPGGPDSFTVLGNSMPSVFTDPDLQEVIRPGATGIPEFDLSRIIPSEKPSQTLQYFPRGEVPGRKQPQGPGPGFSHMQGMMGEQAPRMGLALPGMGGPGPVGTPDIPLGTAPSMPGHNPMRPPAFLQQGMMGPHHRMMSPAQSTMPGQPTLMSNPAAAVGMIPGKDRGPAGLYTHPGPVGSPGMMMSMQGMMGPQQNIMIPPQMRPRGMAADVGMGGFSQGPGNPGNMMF
Briefly: Inhibition of protein interaction between C-terminal 6x-histidine tagged full-length beta-catenin (1 to 781 residues) (unknown origin)/N-terminal biotinylated human BCL9 ( 350 to 375 residues) incubated for 1 hr by Alpha-screen competitive inhibition assay. In kind it is protein-complex assay. The method in brief: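 Full-length β-catenin (residues 1–781) with a C-terminal His6 tag was expressed in E. coli BL21(DE3) after IPTG induction at 20 °C. It was purified by Ni-NTA, anion-exchange and size-exclusion chromatography. For the assay, 40 nM β-catenin was preincubated for 30 min at 4 °C with 5 nM biotinylated BCL9 or 10 nM biotinylated E-cadherin. Inhibitor was then added for 1 h at 4 °C, followed by 10 μg/mL donor and acceptor beads for 1 h at 4 °C. IC50 was obtained by nonlinear fit and converted to Ki by the Nikolovska-Coleska method. Triplicate, mean ± SD.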

The target in experiment [3] is T1, beta-catenin-B-cell lymphoma 9 protein complex. Briefly: Inhibition of protein interaction between beta-catenin (unknown origin)/BCL9 in HEK293 cells transfected with beta-catenin assessed as reduction in Wnt/beta-catenin transactivation incubated for 24 hrs by Wnt-responsive TOP-Flash luciferase reporter assay. It is filed as cell-based. Put shortly:
as §1

Activity calls are given as the source filed them. No cut-off for these calls is given here.

Turning to `Cl.Cl.O=C(Nc1ccc(O[C@H]2CCNC2)c(-c2ccc(F)cc2)c1)c1ccc(O[C@H]2CCNC2)c(-c2ccc3ccsc3c2)c1`, in experiment [1], the inhibition entry is “Active”. For the same molecule, the half-inhibitory concentration (IC50) in the experiment with SW480 worked out at 2 µM; in experiment [3], 6.2 µM. In addition, the affinity in experiment [2], expressed as Ki, was 1.3 µM.

Take `Cl.Cl.O=C(Nc1ccc(O[C@H]2CCNC2)c(-c2ccc(F)cc2)c1)c1ccc(O[C@H]2CCNC2)c(-c2ccc(F)c(F)c2)c1`: the inhibition result in experiment [1] is “Active”. Further, the Ki in experiment [2] stood at 2.1 µM. Moreover, the IC50 in experiment [3] stood at 4.5 µM.

For `Cc1cc(F)ccc1-c1cc(NC(=O)c2ccc(O[C@H]3CCNC3)c(-c3ccc(F)c(F)c3)c2)ccc1O[C@H]1CCNC1.Cl.Cl`, in experiment [1], the inhibition result was “Active”. For the same molecule, the IC50 with SW480 came out at 0.9 µM. The molecule also displayed a Ki in experiment [2] of 3.5 µM.

`Cl.Cl.O=C(Nc1ccc(O[C@H]2CCNC2)c(-c2ccc(F)cc2)c1)c1cnc(O[C@H]2CCNC2)c(-c2ccc(F)c(F)c2)c1`: the inhibition entry in experiment [1] is “Active”. For the same molecule, the IC50 in the experiment with SW480 came out at 3 µM; in experiment [3] it was 22 µM. In experiment [2], the Ki was 8.7 µM.

Take `Cl.Cl.O=C(Nc1ccc(O[C@H]2CCNC2)c(-c2ccc(F)cc2)c1)c1ccc(O[C@H]2CCNC2)c(-c2ccc3cc(F)ccc3c2)c1`: the inhibition entry in experiment [1] is “Active”. For the same molecule, the values for the 50% inhibitory concentration (IC50) (in the experiment on SW480; in experiment [3]) were 1.8 µM and 10 µM, respectively. Besides, the affinity in experiment [2], expressed as Ki, was 1.3 µM.

Turning to `Cl.Cl.O=C(Nc1ccc(O[C@H]2CCNC2)c(-c2ccc(F)cc2)c1)c1ccc(O[C@H]2CCNC2)c(C2CCC(C(F)(F)F)CC2)c1` (stereo not given in full), the inhibition entry in experiment [1] is “Active”. Also, the figures for the IC50 (in the experiment on SW480; in experiment [3]) were 3.6 µM and 10 µM, respectively. The molecule further gave a Ki in experiment [2] of 4.2 µM.

On to `Cl.Cl.O=C(Nc1ccc(O[C@@H]2CCNC2)c(-c2cccc(-c3nn[nH]n3)c2)c1)c1ccc(O[C@H]2CCNC2)c(-c2ccc(F)c(F)c2)c1`, for which, in experiment [1], the inhibition result was “inactive”. Besides, the IC50 was determined as 41 µM with SW480 and 25 µM in experiment [3].
